PLC-beta3 inh = inhibitors of human phospholipase C beta3. Q01970. Purified PLC-beta3, fluorogenic substrate, fluorescence. inhibition, % at 12.2 µM. 370,000 tested, 0.18% active. AID 720704; in the data active = inhibition above about 11%
ARFGAP1 inh = rat ARFGAP1 inhibition | Q62848 | Arfgap1-stimulated ARF1 GTP hydrolysis, GDP FP detection | inhibition, % at 16.5 µM | 360,000 tested, 0.26% active | AID 651572;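 active = inhibition above a per-plate limit, mean inhibition of low control wells plus 3 SD, cut at about 25% in these data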
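Repeats: one replicate per compound; assay system: rat Arfgap1 catalytic domain, aa 1-136; times: enzyme reaction 120 min at 25 °C after 20 min preincubation; detection: FP of antibody-bound GDP Alexa 633 tracer, ex 620/em 688 nm; benchmarks: high control wells lacking Arfgap1, low control full reaction with DMSO; reagent: human ARF1(Δ1-17)-GTP substrate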
PLCg1 inh = blocks human PLC-gamma1 enzyme activity | P19174 | inhibition, % at 12.2 µM | 370,000 tested, 0.84% active | purified PLC-gamma1, fluorogenic substrate, fluorescence; in the data active = inhibition above about 9.5%
sPLA2-III inh = Blocks human group III sPLA2 activity; Q9NZ20; inhibition, % at 12.2 µM; 370,000 tested, 0.56% active; AID 743126; QFRET BODIPY PC-A2 liposome hydrolysis, fluorescence;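 active = inhibition above mean plus 3 SD of compounds lying within the high and low control bounds, cut at about 19% in these data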
Target sequence (Q9NZ20 whole entry, looked up): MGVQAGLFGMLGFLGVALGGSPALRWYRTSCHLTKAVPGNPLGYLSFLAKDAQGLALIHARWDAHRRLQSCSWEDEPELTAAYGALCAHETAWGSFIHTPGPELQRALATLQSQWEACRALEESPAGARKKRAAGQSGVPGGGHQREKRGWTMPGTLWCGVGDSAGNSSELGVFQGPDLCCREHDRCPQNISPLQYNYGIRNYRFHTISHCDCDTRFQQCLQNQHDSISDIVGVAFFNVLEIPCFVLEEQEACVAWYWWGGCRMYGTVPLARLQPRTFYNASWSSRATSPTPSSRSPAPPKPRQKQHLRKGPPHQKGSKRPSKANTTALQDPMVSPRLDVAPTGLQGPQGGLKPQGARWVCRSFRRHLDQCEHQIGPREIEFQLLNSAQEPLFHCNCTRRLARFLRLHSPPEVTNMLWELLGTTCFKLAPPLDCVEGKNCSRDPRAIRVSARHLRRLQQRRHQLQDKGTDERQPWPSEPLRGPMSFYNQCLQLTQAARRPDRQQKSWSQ
ASAP1 inh = inhibitors of human ASAP1 ArfGAP activity; AID 624377; ASAP1-stimulated ARF1 GTP hydrolysis, GDP FP detection; inhibition, % at 16.5 µM; Q9ULH1; 360,000 tested, 0.19% active; in the data active = inhibition above about 25%
sPLA2 confirm = human GIII-sPLA2 inhibition, confirmation; shares compounds with sPLA2-III inh; recombinant hGIII-sPLA2, BODIPY PC-A2 QFRET fluorescence; inhibition, % at 12.2 µM; 2,000 tested, 34% active; AID 743280;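 active = mean inhibition across triplicates above the hit cutoff set in the earlier primary screen, cut at about 19% in these data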
BODIPY interf = counter-screen for HGIII-sPLA2 inhibitors: 535nm fluorescence interference; shares compounds with sPLA2-III inh; BODIPY FL product fluorescence interference, QFRET; inhibition, % at 12.2 µM; 2,000 tested, 8.5% active; AID 743282;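 active = average inhibition above the solvent-only control mean plus 3 SD, cut at about 6% in these data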
535nm interf DR = interferes with 535nm fluorescence in dose response counter-screen | 240 tested, under 10 active | IC50, µM | BODIPY FL product fluorescence interference, cell-free | shares compounds with sPLA2-III inh;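 active = IC50 at or below 10 µM; inactive = IC50 above 10 µM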
Numbers stand for hits; 0 = inactive; - = no result shown. Most compounds without a hit are left out; they make up all but 1.9% or so of the library.

SMILES	PLC-beta3 inh	ARFGAP1 inh	PLCg1 inh	sPLA2-III inh	ASAP1 inh	sPLA2 confirm	BODIPY interf	others
O=C(NN1CCOCC1)c1cccc2ccccc12	0	0	0	20.5	0	0	0
C[C@@H]1CN([C@@H](C)CN(C)C)C(=O)c2cc(NC(=O)Nc3ccccc3)ccc2O[C@@H](C)CCCCO[C@H]1CN(C)S(=O)(=O)c1ccc(F)cc1	0	-	0	0	-	-	-
COc1ccc(OC)c(S(=O)(=O)N2CCCCC2C(=O)N2CCN(c3ccccc3F)CC2)c1 (stereo not given)	0	-	0	0	-	-	-
CC(C)Cn1c(/C=N/Nc2nc3ccccc3[nH]2)nc2ccccc21	0	0	0	29	0	39	0
O=C(COC(=O)/C=C/c1ccc(Cl)cc1)NCCC1=CCCCC1	0	0	0	21.5	0	0	0
O=C(NC(c1ccccc1)c1cc(Cl)c2cccnc2c1O)c1cccnc1 (stereo not given)	0	0	0	0	0	-	-
CCOC(=O)[C@H]1[C@H]2COc3cc(OC)ccc3[C@@H]2N2C(=O)c3cc(OC)c(OC)cc3NC(=O)[C@@]12C	0	0	0	22	0	0	0
CCSc1nc2c([nH]1)c(=O)n(C)c(=S)n2C	0	0	0	0	0	-	-
C=CCn1c(O)c(N=NC(=S)Nc2ccccc2C)c2cc(S(=O)(=O)N3CCOCC3)ccc21	0	0	0	0	0	-	-
c1ccc2c(c1)c1c3n2CCNC3CCC1 (stereo not given)	0	0	0	25.9	0	29.9	0	535nm interf DR=0
COc1ccc(-c2c(C)nc3c(-c4ccc(F)cc4)cnn3c2N)cc1	0	0	0	19	0	0	0
CCOc1ccc(/C=N/Nc2cc(=O)n(C)c(=O)n2C)cc1	0	0	0	19.3	0	0	0
Cc1cc(C(=O)CN2CCC(C)CC2)c(C)n1-c1ccccc1F	0	0	0	19	0	0	0
CCOC1(C)OCC(=O)[C@]2(CCC3C4CCC5=CC(=O)C=CC5(C)C4C(=O)CC32C)O1 (stereo not given in full)	0	0	0	19.4	0	0	0
O=C(Nc1cccs1)Nc1c(F)c(F)cc(F)c1F	0	0	0	21	0	0	0
Nc1[nH]c(C(=O)c2ccccc2)c(-c2ccc(Cl)cc2Cl)c1C(=O)NCCC1=CCCCC1	0	-	0	0	-	-	-
N#Cc1c(SCC(N)=O)nsc1SCc1ccc(Cl)cc1	0	0	0	30	0	0	0
O=C(NNC(=S)Nc1ccc(F)cc1)c1cccc([N+](=O)[O-])c1	0	0	0	25	0	31	0
CCOc1nc(-c2ccc(Cl)cc2)nc2ccccc12	0	0	0	25	0	0	0
CCOc1ccc(Oc2c(Cl)cnn(Cc3cccc4ccccc34)c2=O)cc1	0	-	0	0	-	-	-
Cc1ccc(C2CCN(C(=S)NC(C)C)C2)cc1 (stereo not given)	0	0	0	23	0	0	0
CC12CCC(=O)CC1CCC1C2CCC2(C)C1CCC2(O)C(=O)CO (stereo not given)	0	0	0	0	0	-	-
COc1ccc(-c2nnn(CC(=O)NCc3ccc4c(c3)OCO4)n2)cc1OC	0	0	0	0	0	-	-
CCOc1ccc(-n2c(SCC(=O)Nc3ccc(S(=O)(=O)Nc4nccs4)cc3)nnc2-c2ccncc2)cc1	0	-	0	0	-	-	-
Cc1cccc(NC(=S)NCCCN2CCOCC2)c1	0	0	0	19.3	0	0	0
SMILES	PLC-beta3 inh	ARFGAP1 inh	PLCg1 inh	sPLA2-III inh	ASAP1 inh	sPLA2 confirm	BODIPY interf	others
COc1ccc(NC(=O)C2Cc3c(-c4cccc(F)c4)ccnc3O2)cc1 (stereo not given)	0	0	0	0	0	-	-
O=c1c2c3c(sc2nc(N2CCNCC2)n1CCc1ccccc1)CCCCC3	0	0	0	19.7	0	0	0
CC1(C)CC(=O)C(N=Nc2cccc([N+](=O)[O-])c2)=C(O)C1	0	0	0	0	0	-	-
OC(CCN1CCC2CCC(C2)C1)c1ccc(Br)cc1 (stereo not given)	0	0	0	20	0	0	0
CNC(=S)/N=C(\Nc1ccc(C)cc1)c1ccccc1	0	0	0	21	0	0	0
CN(Cc1ccccc1Cl)C(=O)CN1C(=O)C2(OCCCO2)c2ccccc21	0	-	0	0	-	-	-
CN=C(Nc1ccc(Cl)cc1)c1cccc(C(F)(F)F)c1	0	0	0	0	0	-	-
CC(=O)Nc1ccccc1NC(=O)c1cccc2ccccc12	0	0	0	22.1	0	0	0

Bioassay records as filed in PubChem.
